According to ChEMBL document CHEMBL1151821, “Macrocyclic peptidomimetic beta-secretase (BACE-1) inhibitors with activity in vivo” (Bioorg Med Chem Lett, 2009):

How the values were obtained:
[1] = test system: Brain; assay: Drug level in APP51/16 transgenic mouse brain expressing human APP at 100 umol/kg, po administered twice at 3 hrs interval measured after 7 hrs of last dose; settings: in vivo
[2] = Drug level in C57BL/6 mouse brain at 30 umol/kg, iv after 5 hrs; assay type: ADME, organism-based; settings: read-out: Drug uptake
Method in brief: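 C57BL/6 mice, single i.v. dose of 30 µmol/kg. Compound levels in brain and plasma followed over 5 h; brain:plasma ratio from 5 min to 5 h.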

[3] = test system: Brain; assay: Drug level in APP51/16 transgenic mouse brain expressing human APP at 30 umol/kg, iv administered twice at 2 hrs interval measured after 3 hrs of last dose; settings: in vivo
[4] = in vivo; settings: C57BL/6, mouse, brain/plasma, iv, 30 umol/kg
[5] = test system: Brain; assay: Drug level in APP51/16 transgenic mouse brain expressing human APP at 30 umol/kg, iv after 5 hrs; assay type: ADME, organism-based; settings: in vivo
Method in brief: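 Single i.v. dose of 30 µmol/kg in APP51/16 transgenic mice (human APP, brain-specific promoter), sacrificed 5 h after dosing. Compound level measured in brain.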

[6] = in vivo; settings: C57BL/6, mouse, brain/plasma, iv, 30 umol/kg; remark: listed apart in the source

SMILES	Drug uptake [1] [µmol/kg]	concentration at 5 h [2] [nM]	Drug uptake [3] [µmol/kg]	Kp at 5 h [4]	Drug uptake [5] [µmol/kg]	Kp at 5 min [6]
CC(C)c1ccc2c(c1)[C@@H](NC[C@@H](O)[C@@H]1C[C@H](C)CCCCCCCCC(=O)N(C)[C@@H](C)C(=O)N1)CC(C)(C)O2	1.5					
CC(C)c1cccc(CNC[C@@H](O)[C@@H]2C[C@H](C)CCCCCCCCC(=O)N(C)[C@@H](C)C(=O)N2)c1		> 1000	4.3	4	1.3	1.5
